Results reported in ChEMBL document CHEMBL3813688, “Synthesis, antitumor activity and mechanism of action of novel 1,3-thiazole derivatives containing hydrazide-hydrazone and carboxamide moiety” (Bioorg Med Chem Lett, 2016).
≈ marks a conversion by molar mass, not a printed value.

Assays:
Format in all cases: functional, cell-based
MCF7 = test: Cytotoxicity against human MCF7 cells assessed as cell growth inhibition after 72 hrs by MTT assay; settings: MCF7, 72 h
Outline: (§1)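 MTT growth assay in human cancer lines (MCF-7, HepG2, BGC-823, HeLa, A549), 72 h after treatment; 5-fluorouracil as reference. IC50 (μg/mL) taken as concentration giving 50% growth inhibition versus untreated control.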

A549 = test: Cytotoxicity against human A549 cells assessed as cell growth inhibition after 72 hrs by MTT assay; settings: A549, 72 h; outline: as §1
HepG2 = test: Cytotoxicity against human HepG2 cells assessed as cell growth inhibition after 72 hrs by MTT assay; settings: HepG2, 72 h; outline: as §1
[1] = Cytotoxicity against human BCG823 cells assessed as cell growth inhibition after 72 hrs by MTT assay; settings: BCG823, 72 h; outline: as §1
HeLa = test: Cytotoxicity against human HeLa cells assessed as cell growth inhibition after 72 hrs by MTT assay; outline: as §1

Structure (SMILES) | IC50 (MCF7) [µg/mL] | IC50 (A549) [µg/mL] | IC50 (HepG2) [µg/mL] | IC50 [1] [µg/mL] | IC50 (HeLa) [µg/mL]
CN(C(=O)NC(=O)c1cccc(C(F)(F)F)c1)c1nc(C(F)(F)F)c(C(=O)N/N=C/c2ccc(C(F)(F)F)cc2)s1 | 6.5 (≈ 10.6 µM) | 6.2 (≈ 10.1 µM) | 7.71 (≈ 12.6 µM) | 4.22 (≈ 6.9 µM) | 7.35 (≈ 12 µM)
CN(C(=O)NC(=O)c1ccc(Cl)cc1Cl)c1nc(C(F)(F)F)c(C(=O)N/N=C/c2cccc(C(F)(F)F)c2)s1 | 10.7 (≈ 17.5 µM) | 10.5 (≈ 17.2 µM) | 11.2 (≈ 18.3 µM) | 6.11 (≈ 9.98 µM) | 9.6 (≈ 15.7 µM)
COc1cc(/C=N/NC(=O)c2sc(N(C)C(=O)NC(=O)c3c(F)cccc3F)nc2C)cc(OC)c1OC |  |  | > 100 |  | 
CN(C(=O)NC(=O)c1ccc(Cl)cc1Cl)c1nc(C(F)(F)F)c(C(=O)N/N=C/c2ccccc2C(F)(F)F)s1 | 9.12 (≈ 14.9 µM) | 15.3 (≈ 25 µM) | 10.7 (≈ 17.4 µM) | 5.73 (≈ 9.36 µM) | 9 (≈ 14.7 µM)
Cc1nc(N(C)C(=O)NC(=O)c2c(F)cccc2F)sc1C(=O)N/N=C/c1ccccc1 |  |  | 54.3 (≈ 119 µM) |  | 
CN(C(=O)NC(=O)c1ccc(F)c(F)c1)c1nc(C(F)(F)F)c(C(=O)N/N=C/c2ccccc2C(F)(F)F)s1 | 8.21 (≈ 14.2 µM) | 6.96 (≈ 12 µM) | 10.4 (≈ 17.9 µM) | 3.66 (≈ 6.32 µM) | 9.24 (≈ 15.9 µM)
CN(C(=O)NC(=O)c1c(F)cccc1F)c1nc(C(F)(F)F)c(C(=O)N/N=C/c2cccc(C(F)(F)F)c2)s1 | 21.8 (≈ 37.6 µM) | 27.6 (≈ 47.6 µM) | 27.9 (≈ 48.1 µM) | 25.9 (≈ 44.6 µM) | 21.6 (≈ 37.3 µM)
CN(C(=O)NC(=O)c1cccc(C(F)(F)F)c1)c1nc(C(F)(F)F)c(C(=O)N/N=C/c2cc(C(F)(F)F)cc(C(F)(F)F)c2)s1 | 6.08 (≈ 8.95 µM) | 8.2 (≈ 12.1 µM) | 5.38 (≈ 7.92 µM) | 5.23 (≈ 7.7 µM) | 5.34 (≈ 7.86 µM)
CN(C(=O)NC(=O)c1ccccc1)c1nc(C(F)(F)F)c(C(=O)N/N=C/c2cccc([N+](=O)[O-])c2)s1 | 15.4 (≈ 29.6 µM) | 20.7 (≈ 39.7 µM) | 14.3 (≈ 27.5 µM) | 13.6 (≈ 26.1 µM) | 11.2 (≈ 21.6 µM)
CN(C(=O)NC(=O)c1ccc([N+](=O)[O-])cc1)c1nc(C(F)(F)F)c(C(=O)N/N=C/c2ccc([N+](=O)[O-])cc2)s1 | 9.24 (≈ 16.3 µM) | 8.98 (≈ 15.9 µM) | 12.3 (≈ 21.8 µM) | 7.45 (≈ 13.2 µM) | 8.42 (≈ 14.9 µM)
CN(C(=O)NC(=O)c1ccc(C(F)(F)F)cc1)c1nc(C(F)(F)F)c(C(=O)N/N=C/c2ccc(C(F)(F)F)cc2)s1 | > 100 | > 100 | > 100 | > 100 | > 100
CN(C(=O)NC(=O)c1ccccc1F)c1nc(C(F)(F)F)c(C(=O)N/N=C/c2ccc(C(F)(F)F)cc2)s1 | 4.98 (≈ 8.87 µM) | 5.68 (≈ 10.1 µM) | 4.56 (≈ 8.12 µM) | 3.87 (≈ 6.89 µM) | 3.97 (≈ 7.07 µM)
Cc1nc(N(C)C(=O)NC(=O)c2c(F)cccc2F)sc1C(=O)N/N=C/c1cccc(C(F)(F)F)c1 | 28.1 (≈ 53.6 µM) | 30.3 (≈ 57.7 µM) | 31.6 (≈ 60.1 µM) | 32.6 (≈ 62.1 µM) | 26.8 (≈ 51 µM)
CN(C(=O)NC(=O)c1cccc(C(F)(F)F)c1)c1nc(C(F)(F)F)c(C(=O)N/N=C/c2cccc(C(F)(F)F)c2)s1 | 3.7 (≈ 6.05 µM) | 8.16 (≈ 13.3 µM) | 5.79 (≈ 9.47 µM) | 4.6 (≈ 7.52 µM) | 4.81 (≈ 7.87 µM)
CN(C(=O)NC(=O)c1c(F)cccc1F)c1nc(C(F)(F)F)c(C(=O)N/N=C/c2ccc(C(F)(F)F)cc2)s1 | 35.3 (≈ 61 µM) | 40.1 (≈ 69.2 µM) | 49.6 (≈ 85.6 µM) | 34.9 (≈ 60.2 µM) | 30.6 (≈ 52.8 µM)
Cc1nc(N(C)C(=O)NC(=O)c2c(F)cccc2F)sc1C(=O)N/N=C/c1ccc(Cl)cc1Cl |  |  | 70 (≈ 133 µM) |  | 
Cc1nc(N(C)C(=O)NC(=O)c2c(F)cccc2F)sc1C(=O)N/N=C/c1ccc(F)cc1 |  |  | > 100 |  | 
Cc1nc(N(C)C(=O)NC(=O)c2c(F)cccc2F)sc1C(=O)N/N=C/c1ccccc1Cl |  |  | > 100 |  | 
Cc1nc(N(C)C(=O)NC(=O)c2c(F)cccc2F)sc1C(=O)N/N=C/c1ccc(Cl)cc1 |  |  | > 100 |  | 
Cc1nc(N(C)C(=O)NC(=O)c2c(F)cccc2F)sc1C(=O)N/N=C/c1ccccc1F |  |  | > 100 |  | 
COc1ccc(/C=N/NC(=O)c2sc(N(C)C(=O)NC(=O)c3c(F)cccc3F)nc2C)cc1 |  |  | 22.7 (≈ 46.5 µM) |  | 
